Data: ChEMBL document CHEMBL3992561, “Synthesis of 1,3,5-trisubstituted pyrazolines as potential antimalarial and antimicrobial agents” (Bioorg Med Chem, 2017)
≈ marks a conversion by molar mass, not a printed value.

What was measured:
[1] = Inhibition of beta-hematin formation assessed as reduction in acetate buffer-initiated hemozoin formation after 18 hrs by spectrophotometric method relative to control; design: concentration or dose not given beside the values; details: concentration not given here
Summary of the method: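 Colorimetric β-hematin assay after Ncokazi and Egan. Haemin chloride in DMSO, with compounds at 0.12–5 molar equivalents to haemin and DMSO as control. Reaction started with acetate buffer pH 5.0 and run 18 h at 37°C. Pellet then washed with DMSO to remove unreacted haematin. % inhibition computed from test versus control absorbance. Duplicate determinations.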

[2] = Selectivity index, ratio of IC50 for human HepG2 cells to IC50 for chloroquine-resistant Plasmodium falciparum RKL-9 schizont infected in RBC; format: toxicity; details: read-out: Ratio IC50
Summary of the method: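 HepG2 in RPMI 1640 with 10% FCS, 5 x 10^2 cells/well, serial dilutions (DMSO stocks) added after 1 h; 7 days at 37°C, 5% CO2; MTT 4 h, formazan in ethanol, absorbance 570 nm; IC50 by non-linear regression, one experiment in duplicate. Index = HepG2 IC50 / RKL-9 antiplasmodial IC50.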

Plasmodium falciparum [3] = assay: Antimalarial activity against chloroquine-sensitive Plasmodium falciparum MRC-2 schizont infected in RBC measured after 24 to 30 hrs hrs by giemsa staining based light microscopic method; format: functional
Summary of the method: (§1)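 Asynchronous cultures synchronised to rings with 5% aqueous sorbitol, other stages removed by centrifugation; parasitemia about 1% in fresh washed RBCs. Compounds dissolved in DMSO, diluted in RPMI-1640, tested at several concentrations in triplicate; drug-free wells as control. Incubation 37°C in CO2 for 24-30 h until schizont maturation; methanol-fixed Giemsa smears counted under oil immersion; % inhibition, IC50 by probit; n=2.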

Plasmodium falciparum [4] = assay: Antimalarial activity against chloroquine-resistant Plasmodium falciparum RKL-9 schizont infected in RBC measured after 24 to 30 hrs hrs by giemsa staining based light microscopic method; format: functional; summary of the method: as §1
HepG2 = assay: Cytotoxicity against human HepG2 cells assessed as reduction in cell viability after 7 days by MTT assay; format: cell-based; details: HepG2, 168 h
Summary of the method: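 HepG2 cells maintained in RPMI 1640 with 10% FCS. Seeded at 5 x 10^2 cells per well and pre-incubated 1 h at 37°C, 5% CO2. Serial dilutions from DMSO stocks added, with medium and DMSO solvent controls. Cells incubated seven days, then MTT (5 mg/ml) added for 4 h. Formazan dissolved in ethanol, A570 read. IC50 by non-linear regression of % growth against log concentration.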

Staphylococcus aureus = assay: Antibacterial activity against Staphylococcus aureus MTCC 3160 after 24 hrs by broth microdilution method; format: functional; details: MTCC 3160, 24 h
Summary of the method: (§2)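 Broth microdilution per NCCLS in Mueller-Hinton broth, inoculum 5 x 10^5 CFU/ml. Compounds dissolved in DMSO, twofold serial dilutions made in sterile distilled water. Incubated at 35°C for 24 h. MIC (µg/ml) taken as the lowest concentration with no visible turbidity by unaided eye. Ciprofloxacin as positive control. Three replicates, mean ± SD.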

Bacillus subtilis = assay: Antibacterial activity against Bacillus subtilis MTCC 121 after 24 hrs by broth microdilution method; format: functional; details: MTCC 121, 24 h; summary of the method: as §2
Escherichia coli = assay: Antibacterial activity against Escherichia coli MTCC 51 after 24 hrs by broth microdilution method; format: functional; details: MTCC 51, 24 h; summary of the method: as §2
Pseudomonas aeruginosa = assay: Antibacterial activity against Pseudomonas aeruginosa MTCC 741 after 24 hrs by broth microdilution method; format: functional; details: MTCC 741, 24 h; summary of the method: as §2
Aspergillus niger = assay: Antifungal activity against Aspergillus niger MTCC 8189 after 48 hrs by broth microdilution method; format: functional; details: MTCC 8189, 48 h
Summary of the method: (§3)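 Fungi grown in Sabouraud liquid medium, inoculum 0.5–2.5 x 10^3 CFU/ml. Broth microdilution per NCCLS using twofold serial dilutions in sterile water from DMSO solutions. Incubated at 35°C for 48 h. MIC (µg/ml) was the lowest concentration with no visible growth by eye. Fluconazole as positive control. Mean ± SD of three replicates.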

Candida albicans = assay: Antifungal activity against Candida albicans MTCC 227 after 48 hrs by broth microdilution method; format: functional; details: MTCC 227, 48 h; summary of the method: as §3

SMILES | inhibition [1] [%] | selectivity ratio [2] | IC50 (Plasmodium falciparum [3]) [nM] | IC50 (Plasmodium falciparum [4]) [nM] | IC50 (HepG2) [nM] | MIC (Staphylococcus aureus) [µg/mL] | MIC (Bacillus subtilis) [µg/mL] | MIC (Escherichia coli) [µg/mL] | MIC (Pseudomonas aeruginosa) [µg/mL] | MIC (Aspergillus niger) [µg/mL] | MIC (Candida albicans) [µg/mL]
CCN(CC)CCCC(C)Nc1ccnc2cc(Cl)ccc12 (configuration not stated) | 87 | – | – | – | – | – | – | – | – | – | –
O=C(c1cccnc1)N1N=C(c2ccc(O)cc2)CC1c1ccc([N+](=O)[O-])cc1 (configuration not stated) | < 5 | 7.63 | 1570 | 2440 | 18600 | 6.5 (≈ 16.7 µM) | 12.5 (≈ 32.2 µM) | 6.5 (≈ 16.7 µM) | 25 (≈ 64.4 µM) | 25 (≈ 64.4 µM) | 12.5 (≈ 32.2 µM)
COc1ccc(OC)c(C2CC(c3ccc(O)cc3)=NN2C(=O)c2cccnc2)c1 (configuration not stated) | 71 | 172 | 40 | 330 | 56800 | 25 (≈ 62 µM) | 25 (≈ 62 µM) | 25 (≈ 62 µM) | 12.5 (≈ 31 µM) | 12.5 (≈ 31 µM) | 75 (≈ 186 µM)
CC(C)c1ccc(C2CC(c3ccc(O)cc3)=NN2C(=O)c2cccnc2)cc1 (configuration not stated) | 48 | 83.3 | 34 | 465 | 38700 | 12.5 (≈ 32.4 µM) | 50 (≈ 130 µM) | 3.25 (≈ 8.43 µM) | 12.5 (≈ 32.4 µM) | 25 (≈ 64.9 µM) | 12.5 (≈ 32.4 µM)
O=C(c1cccnc1)N1N=C(c2ccc(O)cc2)CC1c1ccccc1Cl (configuration not stated) | 31 | 20.5 | 240 | 2330 | 47700 | 75 (≈ 199 µM) | 12.5 (≈ 33.1 µM) | 50 (≈ 132 µM) | 3.25 (≈ 8.6 µM) | 3.25 (≈ 8.6 µM) | 6.5 (≈ 17.2 µM)
COc1ccc(C2CC(c3ccc(O)cc3)=NN2C(=O)c2cccnc2)cc1OC (configuration not stated) | 89 | 213 | 30 | 251 | 53600 | 50 (≈ 124 µM) | 50 (≈ 124 µM) | 50 (≈ 124 µM) | 25 (≈ 62 µM) | 6.5 (≈ 16.1 µM) | 75 (≈ 186 µM)
O=C(O)c1cn(C2CC2)c2cc(N3CCNCC3)c(F)cc2c1=O [CIPROFLOXACIN] | – | – | – | 401 | 27000 | – | 25 (≈ 75.4 µM) | 12.5 (≈ 37.7 µM) | – | – | –
COc1ccc(C2CC(c3ccc(O)cc3)=NN2C(=O)c2cccnc2)cc1C (configuration not stated) | 66 | 57.5 | 63 | 779 | 44800 | 25 (≈ 64.5 µM) | 25 (≈ 64.5 µM) | 12.5 (≈ 32.3 µM) | 6.5 (≈ 16.8 µM) | 25 (≈ 64.5 µM) | 50 (≈ 129 µM)
O=C(c1cccnc1)N1N=C(c2ccc(O)cc2)CC1c1ccc(OCc2ccccc2)cc1 (configuration not stated) | < 5 | 4.48 | 214 | 2550 | 11400 | 50 (≈ 111 µM) | 50 (≈ 111 µM) | 25 (≈ 55.6 µM) | 12.5 (≈ 27.8 µM) | 12.5 (≈ 27.8 µM) | 3.25 (≈ 7.23 µM)
O=C(c1cccnc1)N1N=C(c2ccc(O)cc2)CC1c1ccc(F)cc1 (configuration not stated) | < 5 | 18.1 | 2500 | 2900 | 52400 | 12.5 (≈ 34.6 µM) | 3.25 (≈ 8.99 µM) | 6.5 (≈ 18 µM) | 12.5 (≈ 34.6 µM) | 25 (≈ 69.2 µM) | 12.5 (≈ 34.6 µM)
CC(C)Oc1ccc(C2CC(c3ccc(O)cc3)=NN2C(=O)c2cccnc2)cc1 (configuration not stated) | 78 | 139 | 38 | 337 | 45400 | 50 (≈ 125 µM) | 75 (≈ 187 µM) | 6.5 (≈ 16.2 µM) | 50 (≈ 125 µM) | 12.5 (≈ 31.1 µM) | 6.5 (≈ 16.2 µM)
Cc1cc(C)c(C2CC(c3ccc(O)cc3)=NN2C(=O)c2cccnc2)c(C)c1 (configuration not stated) | 67 | 100 | 94 | 544 | 54500 | 12.5 (≈ 32.4 µM) | 12.5 (≈ 32.4 µM) | 6.5 (≈ 16.9 µM) | 6.5 (≈ 16.9 µM) | 25 (≈ 64.9 µM) | 50 (≈ 130 µM)
COc1ccc(C2CC(c3ccc(O)cc3)=NN2C(=O)c2cccnc2)cc1 (configuration not stated) | 54 | 76.3 | 59 | 556 | 42400 | 50 (≈ 134 µM) | 75 (≈ 201 µM) | 25 (≈ 67 µM) | 25 (≈ 67 µM) | 12.5 (≈ 33.5 µM) | 50 (≈ 134 µM)
O=C(c1cccnc1)N1N=C(c2ccc(O)cc2)CC1c1ccc(Br)cc1 (configuration not stated) | 76 | 60.5 | 141 | 970 | 58700 | 6.5 (≈ 15.4 µM) | 12.5 (≈ 29.6 µM) | 25 (≈ 59.2 µM) | 12.5 (≈ 29.6 µM) | 25 (≈ 59.2 µM) | 50 (≈ 118 µM)
CC(C)c1ccccc1C1CC(c2ccc(O)cc2)=NN1C(=O)c1cccnc1 (configuration not stated) | 57 | 30.1 | 110 | 1650 | 49700 | 25 (≈ 64.9 µM) | 12.5 (≈ 32.4 µM) | 3.25 (≈ 8.43 µM) | 12.5 (≈ 32.4 µM) | 25 (≈ 64.9 µM) | 50 (≈ 130 µM)
CCCc1ccc(C2CC(c3ccc(O)cc3)=NN2C(=O)c2cccnc2)cc1 (configuration not stated) | 81 | 216 | 22 | 192 | 41600 | 12.5 (≈ 32.4 µM) | 50 (≈ 130 µM) | 12.5 (≈ 32.4 µM) | 12.5 (≈ 32.4 µM) | 25 (≈ 64.9 µM) | 25 (≈ 64.9 µM)
CCc1ccccc1C1CC(c2ccc(O)cc2)=NN1C(=O)c1cccnc1 (configuration not stated) | 53 | 75.1 | 81 | 471 | 35400 | 50 (≈ 135 µM) | 50 (≈ 135 µM) | 12.5 (≈ 33.7 µM) | 25 (≈ 67.3 µM) | 50 (≈ 135 µM) | 100 (≈ 269 µM)
OC(Cn1cncn1)(Cn1cncn1)c1ccc(F)cc1F [FLUCONAZOLE] | – | – | – | – | – | – | – | – | – | 25 (≈ 81.6 µM) | 12.5 (≈ 40.8 µM)
